These results are taken from ChEMBL document CHEMBL1155242, “Radiolabeled 5-iodo-3'-O-(17beta-succinyl-5alpha-androstan-3-one)-2'-deoxyuridine and its 5'-monophosphate for imaging and therapy of androgen receptor-positive cancers: synthesis and biological evaluation” (J Med Chem, 2009).

Data set [1] is described as follows: Stability in rabbit serum assessed as intact compound remaining at 10 to 20 uCi/mL after 60 mins by size-exclusion HPLC analysis. The class given is ADME, cell-free, Oryctolagus cuniculus. As to conditions: read-out: Stability. In outline:
(§1)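 Radioiodinated compound incubated 60 min with human, rabbit or mouse serum, or with purified human SHBG. Aliquots analysed on a TSK3000 size-exclusion column: 0.1 M potassium phosphate/0.1 M Na2SO4 (1:1, pH 6.8) for 20 min, then 0–40% CH3CN over 20 min, held 30 min, 0.7 mL/min. Protein-bound versus free radioactivity read from the peaks.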
For orientation: Size exclusion chromatography separates by hydrodynamic size, large species first.

Data set [2] addresses Albumin (Homo sapiens, UniProt P02768). The experiment in a line: Binding affinity to human serum albumin at 10 to 20 uCi/mL after 60 mins by size-exclusion HPLC analysis. Format: ADME. As to conditions: isolated protein, 1 h. In outline:
as §1

Data set [3] concerns the target T1, Sex hormone-binding globulin (Homo sapiens, UniProt P04278).
T1 sequence (P04278 whole entry): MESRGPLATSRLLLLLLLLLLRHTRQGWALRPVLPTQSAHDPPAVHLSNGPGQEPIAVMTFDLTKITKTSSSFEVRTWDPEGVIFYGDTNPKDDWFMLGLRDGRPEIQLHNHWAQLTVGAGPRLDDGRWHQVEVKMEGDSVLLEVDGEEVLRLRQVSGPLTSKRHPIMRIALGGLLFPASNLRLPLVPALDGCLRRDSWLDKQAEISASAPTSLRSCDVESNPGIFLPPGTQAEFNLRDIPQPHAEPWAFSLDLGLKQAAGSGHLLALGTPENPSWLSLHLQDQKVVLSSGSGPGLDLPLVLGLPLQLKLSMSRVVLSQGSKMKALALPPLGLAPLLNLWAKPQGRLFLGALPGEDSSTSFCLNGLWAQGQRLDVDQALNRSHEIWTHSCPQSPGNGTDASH
The experiment in a line: Binding affinity to human sex hormone binding globulin at 10 to 20 uCi up to 6 hrs by reversed phase HPLC analysis. The class given is ADME.

In data set [4] the target is T2, Albumin (Mus musculus, UniProt P07724). The experiment in a line: Binding affinity to mouse serum albumin at 10 to 20 uCi/mL after 60 mins by reversed phase HPLC analysis. The class given is ADME. As to conditions: isolated protein, 1 h.
T2 sequence (P07724 whole entry): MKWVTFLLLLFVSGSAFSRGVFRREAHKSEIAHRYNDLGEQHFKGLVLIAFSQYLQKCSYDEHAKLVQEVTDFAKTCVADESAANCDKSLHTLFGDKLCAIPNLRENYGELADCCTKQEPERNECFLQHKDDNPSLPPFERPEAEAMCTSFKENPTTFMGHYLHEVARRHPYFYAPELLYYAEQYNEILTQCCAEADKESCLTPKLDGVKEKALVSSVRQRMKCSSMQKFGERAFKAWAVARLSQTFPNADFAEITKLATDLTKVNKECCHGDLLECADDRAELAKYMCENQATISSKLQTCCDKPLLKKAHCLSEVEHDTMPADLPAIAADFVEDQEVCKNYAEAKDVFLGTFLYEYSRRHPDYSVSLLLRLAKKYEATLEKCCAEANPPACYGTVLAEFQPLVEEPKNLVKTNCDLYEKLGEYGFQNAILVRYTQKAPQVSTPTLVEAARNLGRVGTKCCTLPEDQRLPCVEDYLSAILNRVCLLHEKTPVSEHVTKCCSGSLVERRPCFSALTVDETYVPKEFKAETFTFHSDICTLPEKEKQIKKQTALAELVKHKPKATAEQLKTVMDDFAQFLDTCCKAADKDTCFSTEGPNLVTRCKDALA
Data set [5] in a line: Stability in human serum assessed as intact compound remaining at 10 to 20 uCi/mL after 60 mins by size-exclusion HPLC analysis. The class given is ADME, cell-free. As to conditions: read-out: Stability. In outline: as §1
The target of data set [6] is T1, Sex hormone-binding globulin. The experiment in a line: Binding affinity to human sex hormone binding globulin at 10 to 20 uCi up to 6 hrs by size-exclusion HPLC analysis. Format: ADME.
Data set [7] can be described thus: Stability in rabbit serum assessed as intact compound remaining at 10 to 20 uCi/mL after 60 mins by reversed phase HPLC analysis. Format: ADME, cell-free, Oryctolagus cuniculus. As to conditions: read-out: Stability. In outline:
(§2)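 After 60 min incubation in human, rabbit or mouse serum, incubation mixtures were extracted. Extracts were run on C18 reverse-phase HPLC with H2O/CH3CN, both with 0.07% TFA: 100% aqueous for 10 min, then 0–95% CH3CN over 30 min, held 20 min. Intact radioactive compound was distinguished from degradation product against nonradioactive reference standards.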

For data set [8], the target named is Albumin (Oryctolagus cuniculus, UniProt P49065). The experiment in a line: Binding affinity to rabbit serum albumin at 10 to 20 uCi/mL after 60 mins by size-exclusion HPLC analysis. Format: ADME. As to conditions: isolated protein, 1 h. The method, boiled down:
as §1

Data set [9] is described as follows: Stability in human serum assessed as intact compound remaining at 10 to 20 uCi/mL after 60 mins by reversed phase HPLC analysis. Format: ADME, cell-free. As to conditions: read-out: Stability. The method, boiled down:
as §2

The nature of data set [10]: Stability in mouse serum assessed as intact compound remaining at 10 to 20 uCi/mL after 60 mins by size-exclusion HPLC analysis. As to conditions: read-out: Stability. The class given is ADME, cell-free. The method, boiled down:
as §1

Data set [11] addresses T2, Albumin. Nature of the data set: Binding affinity to mouse serum albumin at 10 to 20 uCi/mL after 60 mins by size-exclusion HPLC analysis. As to conditions: isolated protein, 1 h. Format: ADME. The method, boiled down: as §1
Data set [12] is described as follows: Stability in mouse serum assessed as intact compound remaining at 10 to 20 uCi/mL after 60 mins by reversed phase HPLC analysis. Format: ADME, cell-free. As to conditions: read-out: Stability. The method, boiled down:
as §2

In data set [13] the test system is OVCAR-3. The experiment in a line: Antitumor activity against human OVCAR-3 cells xenografted in athymic NCr mouse administered 12 days after tumor implantation at a escalating dose of 5 uCi, ip of day 1, 20 uCi, ip on day 2, 15 uCi, ip on day 3 measured 5 weeks after implantation. Format: functional, organism-based. As to conditions: tested as the 125I-labelled form. On the technique in general: In xenograft studies the graft and the host belong to different species.

The test system of data set [14] is OVCAR-3. The experiment in a line: Antitumor activity against human OVCAR-3 cells xenografted in athymic NCr mouse at 14 uCi, ip administered 12 days after tumor implantation as single dose measured 5 weeks after implantation. The class given is functional, organism-based. As to conditions: tested as the 125I-labelled form. The method, boiled down:
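Athymic NCr-nu/nu female mice bearing ip OVCAR-3 implants; compound given ip either as one 14 μCi/mouse dose or as three escalating daily doses of 5, 10 and 15 μCi/mouse (total 30 μCi); tumor response assessed at necropsy.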

Data set [15] in a line: Stability in human OVCAR-3 cells expressing androgen receptor assessed as half life at 0.01 to 5 uCi/mL by silica gel instant thin layer chromatography. Format: ADME, cell-based.
Data set [16] is described as follows: Stability in human OVCAR-3 cells expressing androgen receptor assessed as assessed as compound degradation at 0.01 to 5 uCi/mL up to 24 hrs by silica gel instant thin layer chromatography. The class given is ADME, cell-based. As to conditions: read-out: Activity.

Active and inactive are the calls of the source. The calls are words filed in the database; no cut-off is given here.

In general, half-life refers to how long it takes for the measured level to halve.

Chain of Albumin (Homo sapiens, UniProt P02768) (P02768 whole entry): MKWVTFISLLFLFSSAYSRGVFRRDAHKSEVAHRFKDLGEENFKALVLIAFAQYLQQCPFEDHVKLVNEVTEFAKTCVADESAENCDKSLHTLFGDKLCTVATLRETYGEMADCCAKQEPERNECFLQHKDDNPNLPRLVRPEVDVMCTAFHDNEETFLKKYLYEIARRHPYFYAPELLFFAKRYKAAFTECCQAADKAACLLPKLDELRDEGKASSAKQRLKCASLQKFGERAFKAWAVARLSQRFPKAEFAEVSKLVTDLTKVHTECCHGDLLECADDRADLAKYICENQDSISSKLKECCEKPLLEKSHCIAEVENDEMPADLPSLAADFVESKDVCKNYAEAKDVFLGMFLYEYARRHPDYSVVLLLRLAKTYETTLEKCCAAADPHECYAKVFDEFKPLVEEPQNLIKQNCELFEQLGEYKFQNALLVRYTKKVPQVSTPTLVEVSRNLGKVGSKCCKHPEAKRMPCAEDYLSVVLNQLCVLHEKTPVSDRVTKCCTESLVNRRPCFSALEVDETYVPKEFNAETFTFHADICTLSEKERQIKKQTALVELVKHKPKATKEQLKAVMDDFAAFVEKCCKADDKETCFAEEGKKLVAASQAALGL
Chain of Albumin (Oryctolagus cuniculus, UniProt P49065) (P49065 whole entry): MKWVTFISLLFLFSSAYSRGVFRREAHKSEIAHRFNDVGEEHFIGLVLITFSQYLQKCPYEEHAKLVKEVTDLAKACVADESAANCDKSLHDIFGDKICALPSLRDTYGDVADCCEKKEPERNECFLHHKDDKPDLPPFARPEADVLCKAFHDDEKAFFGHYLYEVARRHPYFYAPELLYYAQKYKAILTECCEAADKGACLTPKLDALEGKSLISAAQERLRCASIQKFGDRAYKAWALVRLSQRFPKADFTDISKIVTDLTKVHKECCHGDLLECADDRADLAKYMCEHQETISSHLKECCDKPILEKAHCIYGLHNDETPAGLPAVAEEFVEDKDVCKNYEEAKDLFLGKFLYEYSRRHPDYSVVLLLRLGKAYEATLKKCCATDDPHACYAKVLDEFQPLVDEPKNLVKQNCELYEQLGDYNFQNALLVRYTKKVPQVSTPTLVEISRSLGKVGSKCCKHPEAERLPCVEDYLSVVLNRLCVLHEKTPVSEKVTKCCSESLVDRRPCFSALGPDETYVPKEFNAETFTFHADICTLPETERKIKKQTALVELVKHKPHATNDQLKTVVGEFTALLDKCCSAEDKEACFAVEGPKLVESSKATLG

With `CCOC(=O)CCC(=O)O[C@H]1C[C@H](n2cc([125I])c(=O)[nH]c2=O)O[C@@H]1CO`, the remaining at 1 h in data set [1] is < 2%; in data set [5] it was > 90%; in data set [7] it was < 2%; in [9], > 90%; in [10], < 2%; in data set [12], < 2%. Also, the Activity entry (at Albumin [2]; in data set [3]; on Albumin [4]; in data set [6]; at Albumin [8]; on Albumin [11]) was “Not Active” in each case.
With `C[C@]12CCC(=O)C[C@@H]1CC[C@@H]1[C@@H]2CC[C@]2(C)[C@@H](OC(=O)CCC(=O)O[C@H]3C[C@H](n4cc(I)c(=O)[nH]c4=O)O[C@@H]3CO)CC[C@@H]12`, the result in the data set with OVCAR-3 [13] and in the data set on OVCAR-3 [14] was inactive.
For the compound `C[C@]12CCC(=O)C[C@@H]1CC[C@@H]1[C@@H]2CC[C@]2(C)[C@@H](OC(=O)CCC(=O)O[C@H]3C[C@H](n4cc([123I])c(=O)[nH]c4=O)O[C@@H]3CO)CC[C@@H]12`, the half-life in data set [15] was 13.2 h. The metabolised at 24 h in data set [16] was > 70%.
For `O=c1[nH]c(=O)n([C@H]2C[C@H](O)[C@@H](COP(=O)(O)O)O2)cc1[125I]`, the remaining at 1 h in data set [1], in [5], in [7] and in [9] was 30% throughout. The Activity result (at Albumin [2]; in data set [3]; on Albumin [4]; in data set [6]; at Albumin [8]; on Albumin [11]) was “Not Active” in each case.
